In publication PMC5599375 (Journal of medicinal chemistry, 2017):
In brackets after ≈: the same amount, converted by molar mass. Entries after “also recorded” stand apart in the source; their conditions may differ. Like-named read-outs stand apart in the source and are kept apart here.

What was measured:
[1] = target: T1, NDM-1 (Klebsiella pneumoniae, UniProt C7C422); conditions: for Zn(II) content of NDM-1 after incubation and dialysis: NDM-1 8 μM, 50 mM HEPES pH 7.5
[2] = target: T2, MMP-2 (Homo sapiens, UniProt P08253); experiment: MMP-2 inhibition, OmniMMP fluorogenic substrate; format: biochemical; conditions: at 10 μM
T2 sequence (P08253 110-660): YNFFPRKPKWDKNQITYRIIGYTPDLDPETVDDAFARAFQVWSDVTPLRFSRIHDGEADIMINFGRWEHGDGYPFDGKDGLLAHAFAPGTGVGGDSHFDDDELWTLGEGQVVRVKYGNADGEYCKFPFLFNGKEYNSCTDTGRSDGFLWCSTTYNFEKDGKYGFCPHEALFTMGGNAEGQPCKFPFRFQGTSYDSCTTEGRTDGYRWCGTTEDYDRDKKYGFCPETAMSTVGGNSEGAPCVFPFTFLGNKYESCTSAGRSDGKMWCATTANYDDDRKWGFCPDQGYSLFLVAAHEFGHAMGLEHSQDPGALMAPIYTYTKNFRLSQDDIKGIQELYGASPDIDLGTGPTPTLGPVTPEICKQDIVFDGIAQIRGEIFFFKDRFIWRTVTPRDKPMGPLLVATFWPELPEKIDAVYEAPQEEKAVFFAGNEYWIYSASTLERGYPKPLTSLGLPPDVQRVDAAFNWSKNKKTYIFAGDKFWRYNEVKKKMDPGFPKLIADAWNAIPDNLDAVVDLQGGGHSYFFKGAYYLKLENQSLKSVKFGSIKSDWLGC
Procedure, shortened: (§1)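 Human recombinant MMP-2 (1.16 U/well) or MMP-12 (0.007 U/well) was preincubated with test compound (1 mM–5 μM range) for 30 min at 37 °C in 50 mM HEPES, 10 mM CaCl2, 0.05% Brij-35, pH 7.5. The reaction was started with 4 μM OmniMMP substrate (Mca-Pro-Leu-Gly-Leu-Dpa-Ala-Arg-NH2), and the fluorescence increase was monitored over 20 min (ex 320/em 400 nm). No-inhibitor wells were set to 100% and 200 μM NSA to 0%; run in triplicate.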

[3] = target: T1, NDM-1; format: binding; conditions: 2 μM NDM-1, up to 32 μM compound
[4] = target: Human carbonic anhydrase II (Homo sapiens, UniProt P00918); experiment: hCAII inhibition, p-nitrophenyl acetate assay; format: biochemical
Procedure, shortened: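 Esterase activity was started with 500 μM p-nitrophenyl acetate and followed at 405 nm for 15 min. No-inhibitor wells were set to 100% and 50 μM benzene sulfonamide to 0%; run in triplicate.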

[5] = test system: Zn(II)-dependent metalloenzymes (HDACs, MMPs, CAs); experiment: Panel of Zn; format: biochemical; conditions: 50 – 100 μM; data not shown
[6] = target: T1, NDM-1; experiment: NDM-1 IC50 variation with exogenous Zn; format: biochemical; conditions: Figure S3
[7] = target: T3, HDAC-6 (Homo sapiens, UniProt Q9UBN7); experiment: HDAC-6 inhibition, fluorescence assay; format: biochemical; conditions: at 10 μM
T3 sequence (Q9UBN7 1-1215): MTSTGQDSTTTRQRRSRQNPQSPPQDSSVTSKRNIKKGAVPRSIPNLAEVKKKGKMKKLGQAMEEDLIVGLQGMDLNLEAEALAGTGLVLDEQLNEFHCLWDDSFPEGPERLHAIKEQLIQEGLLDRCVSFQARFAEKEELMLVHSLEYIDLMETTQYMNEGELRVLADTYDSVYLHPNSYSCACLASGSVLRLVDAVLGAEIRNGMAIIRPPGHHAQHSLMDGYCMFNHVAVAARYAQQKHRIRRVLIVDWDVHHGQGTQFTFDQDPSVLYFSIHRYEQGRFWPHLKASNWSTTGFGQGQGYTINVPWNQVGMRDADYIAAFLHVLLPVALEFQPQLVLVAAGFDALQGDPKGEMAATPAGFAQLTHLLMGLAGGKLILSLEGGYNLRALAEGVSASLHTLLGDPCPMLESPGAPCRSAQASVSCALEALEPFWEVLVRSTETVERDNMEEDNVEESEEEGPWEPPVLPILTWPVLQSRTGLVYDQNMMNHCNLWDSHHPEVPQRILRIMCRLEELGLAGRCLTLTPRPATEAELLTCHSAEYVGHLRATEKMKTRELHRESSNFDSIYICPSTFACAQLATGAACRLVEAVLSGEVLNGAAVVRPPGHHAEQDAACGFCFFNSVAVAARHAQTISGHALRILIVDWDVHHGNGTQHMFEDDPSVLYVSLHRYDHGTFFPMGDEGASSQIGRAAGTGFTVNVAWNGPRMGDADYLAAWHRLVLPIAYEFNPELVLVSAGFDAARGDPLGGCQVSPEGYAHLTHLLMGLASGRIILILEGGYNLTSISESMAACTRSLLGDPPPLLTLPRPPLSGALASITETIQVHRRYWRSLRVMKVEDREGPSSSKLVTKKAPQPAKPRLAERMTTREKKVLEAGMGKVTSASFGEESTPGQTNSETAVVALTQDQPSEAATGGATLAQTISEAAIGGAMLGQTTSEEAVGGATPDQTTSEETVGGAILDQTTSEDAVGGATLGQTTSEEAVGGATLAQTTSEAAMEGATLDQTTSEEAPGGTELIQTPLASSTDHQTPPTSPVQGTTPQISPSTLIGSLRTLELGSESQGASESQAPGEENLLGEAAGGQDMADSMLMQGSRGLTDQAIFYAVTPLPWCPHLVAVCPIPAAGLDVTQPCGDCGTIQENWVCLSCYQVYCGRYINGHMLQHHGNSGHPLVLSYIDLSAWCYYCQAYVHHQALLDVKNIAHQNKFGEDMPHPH
Procedure, shortened: (§2)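 After 5 min preincubation, 20 μM HDAC substrate 3 was added for 30 min at 37 °C, then developer for 15 min at room temperature. Fluorescence ex 360/em 460 nm was read. No-inhibitor wells were set to 100% and 200 μM SAHA to 0%; run in triplicate.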

[8] = target: HDAC-1 (Homo sapiens, UniProt Q13547); experiment: HDAC-1 inhibition, fluorescence assay; format: biochemical; conditions: at 10 μM
Procedure, shortened: as §2

[9] = test system: HEK293 cells; experiment: Cytotoxicity assay; format: cell-based, human; conditions: concentrations relevant to the MIC studies; 4 and 24 h
[10] = target: MMP-12 (Homo sapiens, UniProt P39900); experiment: MMP-12 inhibition, OmniMMP fluorogenic substrate; format: biochemical; conditions: at 10 μM
Procedure, shortened: as §1

[11] = target: T1, NDM-1; experiment: NDM-1 IC50, fluorescent fluorocillin assay; format: biochemical
[12] = test system: E. coli and K. pneumoniae clinical isolates expressing blaNDM-1; experiment: organism not typed; format: cell-based
[13] = Control titration of L-tryptophan fluorescence; conditions: 2 μM L-tryptophan
[14] = test system: clinical K. pneumoniae isolates expressing blaNDM-1; experiment: microbe, parasite or virus in culture; format: cell-based; conditions: Klebsiella pneumoniae
[15] = test system: clinical E. coli isolates expressing blaNDM-1; experiment: microbe, parasite or virus in culture; format: cell-based; conditions: Escherichia coli

T1 sequence (C7C422 29-270 limits assumed): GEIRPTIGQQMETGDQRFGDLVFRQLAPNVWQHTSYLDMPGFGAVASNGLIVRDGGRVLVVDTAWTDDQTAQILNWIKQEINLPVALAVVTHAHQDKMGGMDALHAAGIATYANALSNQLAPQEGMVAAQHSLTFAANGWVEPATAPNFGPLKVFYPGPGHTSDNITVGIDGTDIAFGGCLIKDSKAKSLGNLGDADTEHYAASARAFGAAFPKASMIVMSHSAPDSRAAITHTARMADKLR
HDAC-1, sequence (Q13547 whole entry): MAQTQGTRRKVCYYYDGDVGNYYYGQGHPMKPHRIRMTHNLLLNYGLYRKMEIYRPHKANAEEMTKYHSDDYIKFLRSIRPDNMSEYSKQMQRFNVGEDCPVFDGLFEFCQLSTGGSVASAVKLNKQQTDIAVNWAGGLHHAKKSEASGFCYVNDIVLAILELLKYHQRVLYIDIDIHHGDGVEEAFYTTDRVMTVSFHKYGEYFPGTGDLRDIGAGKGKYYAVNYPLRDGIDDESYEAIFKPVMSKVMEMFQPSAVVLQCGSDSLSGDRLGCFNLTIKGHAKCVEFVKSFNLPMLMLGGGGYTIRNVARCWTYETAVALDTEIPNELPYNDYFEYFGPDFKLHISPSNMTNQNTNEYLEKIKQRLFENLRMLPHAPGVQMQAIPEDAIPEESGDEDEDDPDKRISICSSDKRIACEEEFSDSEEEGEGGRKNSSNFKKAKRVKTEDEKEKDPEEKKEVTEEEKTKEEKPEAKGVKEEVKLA
MMP-12, sequence (P39900 106-470): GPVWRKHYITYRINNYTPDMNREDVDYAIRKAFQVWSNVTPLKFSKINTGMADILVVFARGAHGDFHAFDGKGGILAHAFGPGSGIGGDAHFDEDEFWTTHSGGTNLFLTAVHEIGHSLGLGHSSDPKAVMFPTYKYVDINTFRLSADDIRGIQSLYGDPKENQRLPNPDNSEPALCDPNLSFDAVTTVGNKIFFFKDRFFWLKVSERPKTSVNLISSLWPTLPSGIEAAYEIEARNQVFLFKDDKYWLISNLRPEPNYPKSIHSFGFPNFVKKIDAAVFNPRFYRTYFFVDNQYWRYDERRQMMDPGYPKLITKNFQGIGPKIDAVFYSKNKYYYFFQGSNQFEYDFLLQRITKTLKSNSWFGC

Question: For `Nc1cccc(-c2cc(C(=O)O)nc(C(=O)O)c2)c1` [Compound 36, 4-(3-Aminophenyl)pyridine-2,6-dicarboxylic acid], which “Zn(II) content of NDM-1 after incubation and dialysis” value (from here on “Zn(II) content”) [1] is on record?
Answer: no significant removal of Zn(II)

Question: And the “Zn(II) removed from NDM-1” value ([1]; ~24 μM compound)?
Answer: 10–20%

Question: And the “Percent inhibition of MMP-2” value [2]?
Answer: some inhibition

Question: What about the “quenching of intrinsic tryptophan fluorescence of NDM-1” value [3] of the same compound?
Answer: 50–60%

Question: And the “selectivity for NDM-1 over human CAII” value [4]?
Answer: at least 500 fold

Question: And the “Percent inhibition of hCAII” value ([4]; at 10 μM)?
Answer: did not show inhibition; also recorded: No inhibition

Question: What about the “inhibition of Zn(II) metalloenzymes at higher concentrations” value [5] of the same compound?
Answer: < 50%

Question: What about the “effect of exogenous Zn(II) in the assay buffer on NDM-1 inhibition” value [6] of the same compound?
Answer: little impact on the IC50 value

Question: What about the “Percent inhibition of HDAC-6” value [7] of the same compound?
Answer: did not show inhibition; also recorded: No inhibition

Question: What about the “Percent inhibition of HDAC-1” value [8] of the same compound?
Answer: did not show inhibition; also recorded: No inhibition

Question: What about the “toxicity to HEK293 cells (growth, morphology, viability)” value [9] of the same compound?
Answer: not adversely effected; also recorded: did not exhibit cytotoxicity; also recorded: no toxicity was observed

Question: And the “Percent inhibition of MMP-12” value [10]?
Answer: some inhibition

Question: And the ligand efficiency [11]?
Answer: 0.5 kcal/mol/non-H atom

Question: And the “fold improvement in inhibition compared to DPA” value ([11]; fluorescent assay)?
Answer: 4 fold

Question: And the “effect on bacterial growth of compound alone” value ([12]; 36 alone (100 mg/L), all E. coli and K. pneumoniae strains)?
Answer: no effect on growth

Question: For `O=C(O)c1cccc(C(=O)O)n1` [DPA, 2,6-dipicolinic acid], which “Zn(II) content” value [1] is on record?
Answer: significant loss in Zn(II) content

Question: And the “effect of exogenous Zn(II) in the assay buffer on NDM-1 inhibition” value [6]?
Answer: diminishes the inhibition activity

Question: Which “reduction of fluorescence emission of L-tryptophan” value [13] does the source give for `O=C(O)CN(CCN(CC(=O)O)CC(=O)O)CC(=O)O` [EDTA, ethylenediaminetetraacetic acid] here?
Answer: no change

Question: With `C[C@@H](O)[C@H]1C(=O)N2C(C(=O)O)=C(SCCN=CN)C[C@H]12` [Imipenem, imipenem] as the compound, how does the MIC ([14]; read-out: MIC, imipenem, K. pneumoniae isolate Cm1.62) read?
Answer: 16 µg/mL (≈ 53.4 µM)

Question: What about the MIC ([14]; read-out: MIC, imipenem, K. pneumoniae isolate Cm1.63) of the same compound?
Answer: 8 µg/mL (≈ 26.7 µM)

Question: And the MIC ([14]; read-out: MIC, imipenem, K. pneumoniae isolate Pd1.48)?
Answer: 8 µg/mL (≈ 26.7 µM)

Question: And the MIC ([14]; read-out: MIC, imipenem, K. pneumoniae isolate Pd1.49)?
Answer: 4 µg/mL (≈ 13.4 µM)

Question: And the MIC ([14]; read-out: MIC, imipenem, K. pneumoniae isolate Pd1.50)?
Answer: 8 µg/mL (≈ 26.7 µM)

Question: And the MIC ([14]; read-out: MIC, imipenem, K. pneumoniae isolate Pd1.53)?
Answer: 8 µg/mL (≈ 26.7 µM)

Question: And the MIC ([14]; read-out: MIC, imipenem, K. pneumoniae isolate Pd1.54)?
Answer: 8 µg/mL (≈ 26.7 µM)

Question: What about the MIC ([14]; read-out: MIC, imipenem, K. pneumoniae isolate Pd1.55) of the same compound?
Answer: 8 µg/mL (≈ 26.7 µM)

Question: What about the MIC ([15]; read-out: MIC, imipenem, E. coli isolate Ah8.71) of the same compound?
Answer: 16 µg/mL (≈ 53.4 µM)

Question: And the MIC ([15]; read-out: MIC, imipenem, E. coli isolate Ah8.73)?
Answer: 16 µg/mL (≈ 53.4 µM)

Question: What about the MIC ([15]; read-out: MIC, imipenem, E. coli isolate Ah8.75) of the same compound?
Answer: 16 µg/mL (≈ 53.4 µM)

Question: What about the MIC ([15]; read-out: MIC, imipenem, E. coli isolate Ch8.68) of the same compound?
Answer: 16 µg/mL (≈ 53.4 µM)

Question: And the MIC ([15]; read-out: MIC, imipenem, E. coli isolate Ch8.69)?
Answer: 4 µg/mL (≈ 13.4 µM)

Question: And the MIC ([15]; read-out: MIC, imipenem, E. coli isolate Ch8.70)?
Answer: 16 µg/mL (≈ 53.4 µM)

Question: And the MIC ([15]; read-out: MIC, imipenem, E. coli isolate Ch8.72)?
Answer: 16 µg/mL (≈ 53.4 µM)

Question: And the MIC ([12]; read-out: MICs of imipenem alone)?
Answer: 4 to 16 µg/mL (≈ 13.4 to 53.4 µM)

Question: With `C[C@H](CS)C(=O)N1CCC[C@H]1C(=O)O` [L-Captopril] as the compound, how does the “Zn(II) content” value [1] read?
Answer: did not change

Question: What about the “reduction of fluorescence emission of L-tryptophan” value [13] of the same compound?
Answer: no change
